According to article PMC11696124 (Nature Communications, 2025):
Substitutions are numbered along the chain they refer to.

Tests used:
Rat Clint = format: in vitro ADME; settings: hepatocytes
APOL1 G1 [1] = biological target: T1, APOL1 G1 (Homo sapiens, UniProt O14791, I384M/M228I/R255K/S342G); assay: Thallium flux assay, tet-inducible HEK293 APOL1 G1; format: cell-based
T1 sequence (O14791 28-398 M228I/R255K/S342G/I384M): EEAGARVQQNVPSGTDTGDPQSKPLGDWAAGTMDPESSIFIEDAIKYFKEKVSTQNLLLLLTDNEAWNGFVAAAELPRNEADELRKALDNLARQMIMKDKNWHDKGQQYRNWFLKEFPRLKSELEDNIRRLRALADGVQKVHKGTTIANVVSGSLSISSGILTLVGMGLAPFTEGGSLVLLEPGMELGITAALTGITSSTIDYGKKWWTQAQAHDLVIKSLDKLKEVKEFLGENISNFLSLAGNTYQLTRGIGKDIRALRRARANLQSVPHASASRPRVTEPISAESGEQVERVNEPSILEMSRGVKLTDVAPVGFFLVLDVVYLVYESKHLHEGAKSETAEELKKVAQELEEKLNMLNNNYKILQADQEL

Rat pharmacokinetics = settings: in vivo; for bioavailability: po
LogD7.4 = format: physicochemical; settings: pH 7.4
APOL1 G1 [2] = biological target: T1, APOL1 G1; assay: HEK cell rescue; format: cell-based
Human Clint = format: in vitro ADME; settings: hepatocytes
APOL1 G2 [3] = biological target: T2, APOL1 G2 (Homo sapiens, UniProt O14791, DEL388-389/M228I/R255K); assay: Automated whole-cell patch clamp; format: cell-based
T2 sequence (O14791 with tags, fused parts or gaps M228I/R255K/DEL388-389): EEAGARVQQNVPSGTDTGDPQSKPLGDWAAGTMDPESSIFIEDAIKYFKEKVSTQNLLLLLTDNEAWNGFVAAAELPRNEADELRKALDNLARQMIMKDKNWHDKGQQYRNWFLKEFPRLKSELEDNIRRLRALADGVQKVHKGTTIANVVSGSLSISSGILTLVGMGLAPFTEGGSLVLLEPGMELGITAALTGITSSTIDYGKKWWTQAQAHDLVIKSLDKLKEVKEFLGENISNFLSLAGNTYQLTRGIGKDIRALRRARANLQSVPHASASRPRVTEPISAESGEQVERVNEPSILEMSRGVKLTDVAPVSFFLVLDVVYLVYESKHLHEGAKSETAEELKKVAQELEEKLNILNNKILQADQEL

APOL1 G0 [4] = biological target: T3, APOL1 G0 (Homo sapiens, UniProt O14791, M228I/R255K); assay: Automated whole-cell patch clamp; format: cell-based
T3 sequence (O14791 28-398 M228I/R255K): T1 sequence (O14791 28-398 M228I/R255K/S342G/I384M) with G315S, M357I
Summary of the method: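 Tet-inducible HEK293 APOL1 G0 cells, induced with 15 ng/mL tet for 16–20 h. Automated whole-cell recording used extracellular NaCl and intracellular CsF, with hole resistance 1.5–2.5 MΩ and a ramp protocol. After 5 min control recording, six test compound concentrations (100 pM–1 μM) were applied for 5 min each. Peak outward current was normalized to control and fitted to a four-parameter variable-slope curve; 8 cells.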

recombinant APOL1 G2 = biological target: T4, recombinant APOL1 G2 (Homo sapiens, UniProt O14791, DEL388-389); assay: Trypanosome; format: cell-based
T4 sequence (O14791 with tags, fused parts or gaps DEL388-389): T2 sequence (O14791 with tags, fused parts or gaps M228I/R255K/DEL388-389) with I201M, K228R
Summary of the method: (§1)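 T. b. brucei were grown in modified HMI-9, then plated at 120,000 parasites/well in phenol red/FBS-free medium with Serum Plus, test compound and recombinant APOL1. APOL1 was at a final level killing about 90% of parasites. After 16 h at 37 °C, alamarBlue was added for 2.5 h, read at ex/em 555/585, in duplicate, and fitted to dose–response curves. Experimental replicates: G0 n=1, G1 n=4, G2 n=1.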

recombinant APOL1 G0 = biological target: T5, recombinant APOL1 G0 (Homo sapiens, UniProt O14791); assay: Trypanosome; format: cell-based
T5 sequence (O14791 28-398): T1 sequence (O14791 28-398 M228I/R255K/S342G/I384M) with I201M, K228R, G315S, M357I
Summary of the method: as §1

recombinant APOL1 G1 = biological target: T6, recombinant APOL1 G1 (Homo sapiens, UniProt O14791, I384M/S342G); assay: Trypanosome; format: cell-based
T6 sequence (O14791 28-398 S342G/I384M): T1 sequence (O14791 28-398 M228I/R255K/S342G/I384M) with I201M, K228R
Summary of the method: as §1

APOL1 G2mc mice [5] = settings: 3 mg/kg tid; cited from earlier work
APOL1 G0 [6] = biological target: T3, APOL1 G0; assay: HEK cell rescue; format: cell-based
Summary of the method: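 HEK293 tet-inducible APOL1 cells in DMEM with 2% tet-free FBS, seeded at 23,400 cells/well and induced with 50 ng/mL tet for 24 h alongside test compound. Dosing was a 10-point 3-fold series from 10 μM, in duplicate. MultiTox reagent was added for 30 min at 37 °C, reading viability (ex 400/em 486) and cytotoxicity (ex 485/em 535). The dead:live ratio was normalized to no-tet (100%) and tet-only (0%) controls before curve fitting.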

[7] = system: purified, recombinant APOL1; settings: cited from earlier work
APOL1 G1 [8] = biological target: T1, APOL1 G1; assay: Automated whole-cell patch clamp; format: cell-based
APOL1 G2 [9] = biological target: T7, APOL1 G2 (Homo sapiens, UniProt O14791, DEL388-389/M228I/R255K, cells depend on it); assay: HEK cell rescue; format: cell-based; settings: read-out: APOL1 G2 HEK Cell Rescue EC50; HEK293 APOL1 G2; replicates in brackets
T7 sequence (O14791 with tags, fused parts or gaps M228I/R255K/DEL388-389): T2 sequence (O14791 with tags, fused parts or gaps M228I/R255K/DEL388-389)

[10] = cited from earlier work
APOL1 G2 [11] = biological target: T2, APOL1 G2; assay: Thallium flux assay, tet-inducible HEK293 APOL1 G2; format: cell-based
APOL1 G2sc mice [12] = assay: Kidney histopathology and nephrin immunohistochemistry; format: in vivo, mouse; settings: IFNγ plasmid, 30 mg/kg bid
Summary of the method: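 FVB homozygous APOL1 G2 single-copy mice received a hydrodynamic tail-vein injection of 0.3 μg CpG-free murine IFNγ plasmid in saline (volume 10% of body weight). Groups were balanced by day-5 UACR; vehicle or test compound bid started on day 6. The left kidney was formalin-fixed and cut into 3 µm FFPE sections. Nephrin IHC used CC1 retrieval (95 °C, 64 min), antibody 1:1000 for 1 h, and DAB. AI scoring of all glomeruli in one section gave the H-score.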

APOL1 G2sc mice [13] = assay: Therapeutic IFNγ plasmid model in APOL1 G2 single copy mice, UACR; format: in vivo, mouse; settings: 30 mg/kg bid from day 6, vs vehicle
Summary of the method: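 Homozygous APOL1 G2 single-copy transgenic mice of both sexes. Proteinuria was induced by a single hydrodynamic tail-vein injection of a CpG-free plasmid encoding murine IFNγ, 0.3 μg total in saline at 10% body weight, given over about 5–10 s. Mice were allocated by day-5 UACR to give matched group means (n = 12 vehicle, 11 treated). Serum IFNγ was measured by immunoassay on days 1, 5, 9 and 14.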

APOL1 G2mc mice [14] = assay: Prophylactic IFNγ-induced proteinuria model in APOL1 G2 multicopy mice; format: in vivo, mouse; settings: 30 mg/kg bid

hepatocyte CLint (Rat Clint) [µL/min/1e6 cells] | IC50 (APOL1 G1 [1]) [nM] | Vd (Rat pharmacokinetics) [L/kg] | clearance (Rat pharmacokinetics) [L/h/kg] | half-life (Rat pharmacokinetics) [h] | bioavailability (Rat pharmacokinetics) [%] | logD (LogD7.4) | EC50 (APOL1 G1 [2]) [nM] | hepatocyte CLint (Human Clint) [µL/min/1e6 cells] | SMILES | EC50 (APOL1 G2 [9]) [nM] | IC50 (APOL1 G2 [11]) [nM] | also measured
8.2 | 40 | 2.1 | 0.9 | 4.1 | 34 | 2.8 | 37 | 15.4 | Cc1cc(F)cc2c(CCC(=O)N[C@H]3CCNC3=O)c(-c3ccc(F)cc3)[nH]c12 [Compound 2, 3-[5-fluoro-2-(4-fluorophenyl)-7-methyl-1H-indol-3-yl]-N-[(3S)-2-oxopyrrolidin-3-yl]propanamide] |  |  | 
5.1 | 4.2 | 1.4 | 0.36 | 4.2 | 28 | 2.7 | 3.6 | 6.3 | Cc1cc(F)cc2c(CCC(=O)N[C@@H]3C(=O)NC[C@H]3O)c(-c3ccc(F)cc3)[nH]c12 [Compound 3, 3-[5-fluoro-2-(4-fluorophenyl)-7-methyl-1H-indol-3-yl]-N-[(3S,4 R)-4-hydroxy-2-oxo-pyrrolidin-3-yl]propanamide] | 10 | 5.4 | microscopic evaluation of kidney tissues (APOL1 G2sc mice [12]): no microscopic abnormalities or nephrin loss were noted; nephrin H-scores versus no IFNγ control (APOL1 G2sc mice [12]): comparable; Percent reduction in UACR AUC Day 6-14 (APOL1 G2sc mice [13]): 97%; APOL1-mediated proteinuria, prophylactic treatment (APOL1 G2mc mice [14]): able to prevent APOL1-mediated proteinuria

SMILES | hepatocyte CLint (Rat Clint) [µL/min/1e6 cells] | IC50 (APOL1 G1 [1]) [nM] | Vd (Rat pharmacokinetics) [L/kg] | clearance (Rat pharmacokinetics) [L/h/kg] | half-life (Rat pharmacokinetics) [h] | bioavailability (Rat pharmacokinetics) [%] | logD (LogD7.4) | EC50 (APOL1 G1 [2]) [nM] | hepatocyte CLint (Human Clint) [µL/min/1e6 cells] | EC50 (APOL1 G2 [9]) [nM] | IC50 (APOL1 G2 [11]) [nM] | also measured
O=C(CCc1c(-c2ccc(F)cc2)[nH]c2c(F)cc(F)cc12)N[C@@H]1C(=O)NC[C@H]1O [VX-147, 3-[5,7-difluoro-2-(4-fluorophenyl)-1H-indol-3-yl]-N-[(3S,4 R)-4-hydroxy-2-oxo-pyrrolidin-3-yl] propanamide] | 4.7 | 2 | 0.9 | 0.288 | 2.5 | 57 | 2.7 | 2 | < 2.5 | 2.2 | 1.2 | IC50 (APOL1 G2 [3]): 1.1 nM; IC50 (APOL1 G0 [4]): 2.3 nM; EC50 (recombinant APOL1 G2): 1.2 nM; EC50 (recombinant APOL1 G0): 2 nM; EC50 (recombinant APOL1 G1): 2.1 nM; APOL1-dependent proteinuria, prophylactic treatment (APOL1 G2mc mice [5]): reduced APOL1-dependent proteinuria; EC50 (APOL1 G0 [6]): 4.3 nM; binding to purified, recombinant APOL1 [7]: bind directly; IC50 (APOL1 G1 [8]): 1.3 nM; reduction in proteinuria ([10]; 13-week clinical trial, patients with two APOL1 risk alleles and proteinuric non-diabetic kidney disease): 47.6%; glomerular filtration rate ([10]; 13-week study in 16 individuals): stable
